Laboratory results from ChEMBL document CHEMBL1156597, “Structure-activity relationship of kahalalide F synthetic analogues” (J Med Chem, 2008).

How the values were obtained:
LoVo [1] = assay: Cytotoxicity against human LoVo cells after 48 hrs by SRB assay; assay type: functional; details: for CC50: read-out: LC50 (the source's name)
LNCaP = assay: Cytotoxicity against human LNcaP cells after 48 hrs by SRB assay; assay type: functional; details: for CC50: read-out: LC50 (the source's name)
Procedure, shortened: (§1)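 Cells grown in RPMI 1640 with 10% FBS and penicillin/streptomycin at 37 °C and 5% CO₂, trypsinized, then seeded at 5 × 10³/well. After 18 h drug-free attachment, samples in DMSO/EtOH/PBS (0.5:0.5:99) were added for 48 h continuous exposure. Cells were fixed with cold TCA (1 h, 4 °C) and stained with SRB (10 min). Tris-solubilized stain read at 490 nm. Triplicate wells, mean ± SD; GI₅₀ derived.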

SK-MEL-28 = assay: Cytotoxicity against human SK-MEL-28 cells after 48 hrs by SRB assay; assay type: functional, cell-based; details: Homo sapiens, SK-MEL-28, 48 h; for CC50: read-out: LC50 (the source's name); procedure, shortened: as §1
SK-BR-3 = assay: Cytotoxicity against human SKBR3 cells after 48 hrs by SRB assay; assay type: functional; details: SK-BR-3, 48 h; for CC50: read-out: LC50 (the source's name); procedure, shortened: as §1
PANC-1 = assay: Cytotoxicity against human PANC1 cells after 48 hrs by SRB assay; assay type: functional; details: PANC-1, 48 h; for CC50: read-out: LC50 (the source's name); procedure, shortened: as §1
[2] = Cytotoxicity against human HeLa-APL cells after 48 hrs by SRB assay; assay type: functional; procedure, shortened: as §1
HeLa = assay: Cytotoxicity against human HeLa cells after 48 hrs by SRB assay; assay type: functional; details: for CC50: read-out: LC50 (the source's name); procedure, shortened: as §1
DU-145 = assay: Cytotoxicity against human DU145 cells after 48 hrs by SRB assay; assay type: functional, cell-based; details: Homo sapiens, DU-145, 48 h; for CC50: read-out: LC50 (the source's name); procedure, shortened: as §1
HT-29 = assay: Cytotoxicity against human HT29 cells after 48 hrs by SRB assay; assay type: functional, cell-based; details: Homo sapiens, HT-29, 48 h; for CC50: read-out: LC50 (the source's name); procedure, shortened: as §1
[3] = Cytotoxicity against human IGROV-ET cells after 48 hrs by SRB assay; assay type: functional; details: for CC50: read-out: LC50 (the source's name); procedure, shortened: as §1
LoVo [4] = assay: Cytotoxicity against human doxorubicin resistant LoVo cells after 48 hrs by SRB assay; assay type: functional; details: for CC50: read-out: LC50 (the source's name); procedure, shortened: as §1
[5] = Cytotoxicity against human IGROV cells after 48 hrs by SRB assay; assay type: functional; details: for CC50: read-out: LC50 (the source's name); procedure, shortened: as §1
A549 = assay: Cytotoxicity against human A549 cells after 48 hrs by SRB assay; assay type: functional, cell-based; details: Homo sapiens, A549, 48 h; for GI50: read-out: GI50; procedure, shortened: as §1
K562 = assay: Cytotoxicity against human K562 cells after 48 hrs by SRB assay; assay type: functional; details: K562, 48 h; for CC50: read-out: LC50 (the source's name); procedure, shortened: as §1

C/C=C1\NC(=O)[C@H](Cc2ccccc2)NC(=O)[C@@H](C(C)C)NC(=O)[C@@H]([C@H](C)CC)NC(=O)[C@H](NC(=O)[C@H](NC(=O)[C@H](CCCN)NC(=O)[C@H]2CCCN2C(=O)[C@H](NC(=O)[C@H](CCCN)NC(=O)[C@@H](NC(=O)[C@H](NC(=O)CCCC(C)C)C(C)C)[C@@H](C)O)C(C)C)[C@H](C)CC)[C@H](C)OC(=O)[C@H](C(C)C)NC1=O
GI50 (LoVo [1]): 3610 nM
TGI (LoVo [1]): 4540 nM
CC50 (LoVo [1]): 3900 nM
GI50 (LNCaP): 1760 nM
TGI (LNCaP): 2730 nM
CC50 (LNCaP): 1390 nM
TGI (SK-MEL-28): 1410 nM
GI50 (SK-MEL-28; read-out: GI50): 1520 nM
CC50 (SK-MEL-28): 1290 nM
TGI (SK-BR-3): 5240 nM
GI50 (SK-BR-3; read-out: GI50): 4460 nM
CC50 (SK-BR-3): 1050 nM
GI50 (PANC-1): 1730 nM
TGI (PANC-1): 2080 nM
CC50 (PANC-1): 2290 nM
GI50 [2]: 1110 nM
LC50 (concentration giving 50% net cell kill) [2]: 1270 nM
TGI [2]: 1190 nM
GI50 (HeLa): 1280 nM
TGI (HeLa): 1070 nM
CC50 (HeLa): 898 nM
TGI (DU-145): 1330 nM
GI50 (DU-145; read-out: GI50): 1230 nM
CC50 (DU-145): 1440 nM
GI50 (HT-29): 4610 nM
TGI (HT-29): 4910 nM
CC50 (HT-29): 2350 nM
TGI [3]: 1340 nM
GI50 ([3]; read-out: GI50): 1350 nM
CC50 [3]: 638 nM
GI50 (LoVo [4]): 7590 nM
TGI (LoVo [4]): 7660 nM
CC50 (LoVo [4]): 3710 nM
CC50 [5]: 758 nM
LC50 (A549): 1810 nM
TGI (A549): 3670 nM
GI50 (A549): 2920 nM
GI50 (K562): 218 nM
TGI (K562): 950 nM
CC50 (K562): 1910 nM

C/C=C1\NC(=O)[C@H](Cc2ccccc2)NC(=O)[C@@H](C(C)C)NC(=O)[C@@H]([C@H](C)CC)NC(=O)[C@H](NC(=O)[C@H](NC(=O)[C@H](CCCN)NC(=O)[C@H]2CCCN2C(=O)[C@H](NC(=O)[C@@H](NC(=O)[C@@H](NC(=O)[C@H](NC(=O)CCCC(C)C)C(C)C)[C@@H](C)O)C(C)C)C(C)C)[C@H](C)CC)COC(=O)[C@H](C(C)C)NC1=O
GI50 (LoVo [1]): 457 nM
TGI (LoVo [1]): 513 nM
CC50 (LoVo [1]): 620 nM
GI50 (LNCaP): 3370 nM
TGI (LNCaP): 3360 nM
CC50 (LNCaP): 2140 nM
TGI (SK-MEL-28): 1500 nM
GI50 (SK-MEL-28; read-out: GI50): 1900 nM
CC50 (SK-MEL-28): 1180 nM
CC50 (SK-BR-3): 610 nM
CC50 (PANC-1): 8970 nM
GI50 [2]: 1930 nM
LC50 (concentration giving 50% net cell kill) [2]: 1320 nM
TGI [2]: 1650 nM
CC50 (HeLa): 1470 nM
TGI (DU-145): 5210 nM
GI50 (DU-145; read-out: GI50): 5040 nM
CC50 (DU-145): 5370 nM
GI50 (HT-29): 983 nM
TGI (HT-29): 1540 nM
CC50 (HT-29): 1970 nM
GI50 [3]: 753 nM
GI50 ([3]; read-out: GI50): 620 nM
CC50 [3]: 663 nM
GI50 (LoVo [4]): 353 nM
TGI (LoVo [4]): 367 nM
CC50 (LoVo [4]): 384 nM
TGI [5]: 25100 nM
GI50 ([5]; read-out: GI50): 16700 nM
CC50 [5]: 33800 nM
LC50 (A549): 1270 nM
TGI (A549): 1350 nM
GI50 (A549): 1440 nM
CC50 (K562): 4460 nM

C/C=C1\NC(=O)[C@H](Cc2ccccc2)NC(=O)[C@@H](C(C)C)NC(=O)[C@@H]([C@H](C)CC)NC(=O)[C@H](NC(=O)[C@H](NC(=O)[C@H](CCCN)NC(=O)[C@H]2CCCN2C(=O)[C@H](NC(=O)[C@@H](NC(=O)[C@@H](NC(=O)[C@H](NC(=O)CCCCCC)C(C)C)[C@@H](C)O)C(C)C)C(C)C)[C@H](C)CC)[C@H](C)OC(=O)[C@H](C(C)C)NC1=O
GI50 (LoVo [1]): 320 nM
TGI (LoVo [1]): 324 nM
CC50 (LoVo [1]): 326 nM
GI50 (LNCaP): 1090 nM
TGI (LNCaP): 863 nM
CC50 (LNCaP): 861 nM
GI50 (SK-MEL-28): 915 nM
GI50 (SK-MEL-28; read-out: GI50): 808 nM
CC50 (SK-MEL-28): 991 nM
GI50 (SK-BR-3): 36.3 nM
GI50 (SK-BR-3; read-out: GI50): 227 nM
CC50 (SK-BR-3): 363 nM
GI50 (PANC-1): 2360 nM
TGI (PANC-1): 3780 nM
CC50 (PANC-1): 2720 nM
GI50 [2]: 781 nM
LC50 (concentration giving 50% net cell kill) [2]: 864 nM
TGI [2]: 822 nM
GI50 (HeLa): 965 nM
TGI (HeLa): 882 nM
CC50 (HeLa): 806 nM
GI50 (DU-145): 880 nM
GI50 (DU-145; read-out: GI50): 848 nM
CC50 (DU-145): 895 nM
GI50 (HT-29): 499 nM
TGI (HT-29): 583 nM
CC50 (HT-29): 1070 nM
GI50 [3]: 304 nM
GI50 ([3]; read-out: GI50): 289 nM
CC50 [3]: 394 nM
GI50 (LoVo [4]): 264 nM
TGI (LoVo [4]): 244 nM
CC50 (LoVo [4]): 175 nM
GI50 [5]: 404 nM
GI50 ([5]; read-out: GI50): 354 nM
CC50 [5]: 421 nM
LC50 (A549): 1150 nM
TGI (A549): 1160 nM
GI50 (A549): 1180 nM
GI50 (K562): 2740 nM
TGI (K562): 2970 nM
CC50 (K562): 1990 nM
